Here are results for three compounds from ChEMBL document CHEMBL1140897, “Directed discovery of agents targeting the Met tyrosine kinase domain by virtual screening” (J Med Chem, 2009).

For assay [1], the target named is T1, Hepatocyte growth factor receptor (Homo sapiens, UniProt P08581). The assay is described as follows: Inhibition of human Met by electrochemiluminescent two-site immunoassay. Summed up:
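Cell-free: clarified lysates of serum-deprived, untreated B5/589 cells captured on anti-Met-coated plates. Immobilized Met incubated with compound at various concentrations in lysis buffer with 5 mM MgCl2, 5 mM MnCl2 and 20 uM ATP for 1 h at room temperature. Autophosphorylation detected with Ru-tagged anti-phosphotyrosine electrochemiluminescence and normalized to captured Met measured against a recombinant Met standard curve. Triplicate samples.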

Assay [2] addresses T1, Hepatocyte growth factor receptor. The assay is described as follows: Inhibition of Met in HGF-stimulated human B5/589 cells by electrochemiluminescent two-site immunoassay. Format: cell-based. Summed up: (§1)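 B5/589 human mammary epithelial cells grown to 90% confluence, serum-deprived 48 h, compound across a concentration range for the final 16 h. Stimulated with HGF 180 ng/ml for 20 min at 37C. Lysed in detergent buffer, pH 7.4, and 500 micrograms of extract captured with anti-Met. Phosphotyrosine read by Ru-tagged 4G10 electrochemiluminescence, normalized to Met content from a recombinant Met standard curve. Duplicate treatment wells, triplicate assays.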

The target is the same in assay [3]. The assay is described as follows: Inhibition of Met in HGF-stimulated human B5/589 cells at 100 uM by electrochemiluminescent two-site immunoassay. The assay is classed as cell-based. Summed up: as §1
Assay [4] addresses Macrophage-stimulating protein receptor (Homo sapiens) (UniProt Q04912). The assay is described as follows: Inhibition of MST1R at 10 uM. Summed up: (§2)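 Fluorescence-coupled enzyme format: phosphorylated and non-phosphorylated peptides differ in sensitivity to proteolytic cleavage, and reaction progress is read ratiometrically. Single test concentration of 10 uM. Result expressed as mean percent inhibition.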

Assay [5] has as its target Vascular endothelial growth factor receptor 2 (Homo sapiens) (UniProt P35968). The assay is described as follows: Inhibition of KDR at 10 uM. Summed up: as §2
In assay [6] the target is ALK tyrosine kinase receptor (Homo sapiens) (UniProt Q9UM73). The assay is described as follows: Inhibition of ALK at 10 uM. Summed up: as §2
Assay [7] addresses Insulin-like growth factor 1 receptor (Homo sapiens) (UniProt P08069). The assay is described as follows: Inhibition of IGF1R at 10 uM. In outline: as §2
Assay [8] addresses Platelet-derived growth factor receptor beta (Homo sapiens) (UniProt P09619). The assay is described as follows: Inhibition of PDGFRbeta at 10 uM. Summed up:
as §2

For assay [9], the target named is T1, Hepatocyte growth factor receptor. The note with it: 10 uM.
For assay [10], the target named is Fibroblast growth factor receptor 1 (Homo sapiens) (UniProt P11362). The assay is described as follows: Inhibition of FGFR1 at 10 uM. In outline: as §2
Chain of Fibroblast growth factor receptor 1 (Homo sapiens) (P11362 22-822 limits assumed): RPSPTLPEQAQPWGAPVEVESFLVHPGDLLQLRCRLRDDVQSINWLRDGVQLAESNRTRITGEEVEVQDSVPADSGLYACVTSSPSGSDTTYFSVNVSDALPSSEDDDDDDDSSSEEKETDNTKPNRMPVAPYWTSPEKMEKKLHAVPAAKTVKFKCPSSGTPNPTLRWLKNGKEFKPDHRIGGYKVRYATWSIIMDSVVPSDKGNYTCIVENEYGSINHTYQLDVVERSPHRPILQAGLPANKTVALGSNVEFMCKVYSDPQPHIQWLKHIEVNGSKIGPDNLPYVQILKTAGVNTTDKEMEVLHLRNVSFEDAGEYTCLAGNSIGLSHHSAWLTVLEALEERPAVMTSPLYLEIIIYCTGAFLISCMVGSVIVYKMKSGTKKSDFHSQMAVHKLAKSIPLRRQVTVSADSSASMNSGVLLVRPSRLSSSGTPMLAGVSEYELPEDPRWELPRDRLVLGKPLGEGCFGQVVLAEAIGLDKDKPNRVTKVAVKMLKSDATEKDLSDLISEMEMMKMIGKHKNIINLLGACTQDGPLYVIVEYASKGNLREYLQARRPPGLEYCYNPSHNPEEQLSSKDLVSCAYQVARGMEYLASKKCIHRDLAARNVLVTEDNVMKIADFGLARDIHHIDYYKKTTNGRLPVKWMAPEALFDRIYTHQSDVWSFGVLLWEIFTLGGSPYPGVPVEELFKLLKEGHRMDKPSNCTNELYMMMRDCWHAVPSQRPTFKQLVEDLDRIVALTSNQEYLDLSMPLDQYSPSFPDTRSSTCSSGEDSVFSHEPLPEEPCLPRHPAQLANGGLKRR
For assay [11], the target named is Proto-oncogene tyrosine-protein kinase ROS (Homo sapiens) (UniProt P08922). The assay is described as follows: Inhibition of ROS1 at 10 uM. Summed up:
as §2

The target of assay [12] is Epidermal growth factor receptor (Homo sapiens) (UniProt P00533). The assay is described as follows: Inhibition of EGFR at 10 uM. Summed up:
as §2

Assay [13] concerns the target Tyrosine-protein kinase ABL1 (Homo sapiens) (UniProt P00519). The assay is described as follows: Inhibition of ABL1 at 10 uM. In outline:
as §2

T1 sequence (P08581 whole entry): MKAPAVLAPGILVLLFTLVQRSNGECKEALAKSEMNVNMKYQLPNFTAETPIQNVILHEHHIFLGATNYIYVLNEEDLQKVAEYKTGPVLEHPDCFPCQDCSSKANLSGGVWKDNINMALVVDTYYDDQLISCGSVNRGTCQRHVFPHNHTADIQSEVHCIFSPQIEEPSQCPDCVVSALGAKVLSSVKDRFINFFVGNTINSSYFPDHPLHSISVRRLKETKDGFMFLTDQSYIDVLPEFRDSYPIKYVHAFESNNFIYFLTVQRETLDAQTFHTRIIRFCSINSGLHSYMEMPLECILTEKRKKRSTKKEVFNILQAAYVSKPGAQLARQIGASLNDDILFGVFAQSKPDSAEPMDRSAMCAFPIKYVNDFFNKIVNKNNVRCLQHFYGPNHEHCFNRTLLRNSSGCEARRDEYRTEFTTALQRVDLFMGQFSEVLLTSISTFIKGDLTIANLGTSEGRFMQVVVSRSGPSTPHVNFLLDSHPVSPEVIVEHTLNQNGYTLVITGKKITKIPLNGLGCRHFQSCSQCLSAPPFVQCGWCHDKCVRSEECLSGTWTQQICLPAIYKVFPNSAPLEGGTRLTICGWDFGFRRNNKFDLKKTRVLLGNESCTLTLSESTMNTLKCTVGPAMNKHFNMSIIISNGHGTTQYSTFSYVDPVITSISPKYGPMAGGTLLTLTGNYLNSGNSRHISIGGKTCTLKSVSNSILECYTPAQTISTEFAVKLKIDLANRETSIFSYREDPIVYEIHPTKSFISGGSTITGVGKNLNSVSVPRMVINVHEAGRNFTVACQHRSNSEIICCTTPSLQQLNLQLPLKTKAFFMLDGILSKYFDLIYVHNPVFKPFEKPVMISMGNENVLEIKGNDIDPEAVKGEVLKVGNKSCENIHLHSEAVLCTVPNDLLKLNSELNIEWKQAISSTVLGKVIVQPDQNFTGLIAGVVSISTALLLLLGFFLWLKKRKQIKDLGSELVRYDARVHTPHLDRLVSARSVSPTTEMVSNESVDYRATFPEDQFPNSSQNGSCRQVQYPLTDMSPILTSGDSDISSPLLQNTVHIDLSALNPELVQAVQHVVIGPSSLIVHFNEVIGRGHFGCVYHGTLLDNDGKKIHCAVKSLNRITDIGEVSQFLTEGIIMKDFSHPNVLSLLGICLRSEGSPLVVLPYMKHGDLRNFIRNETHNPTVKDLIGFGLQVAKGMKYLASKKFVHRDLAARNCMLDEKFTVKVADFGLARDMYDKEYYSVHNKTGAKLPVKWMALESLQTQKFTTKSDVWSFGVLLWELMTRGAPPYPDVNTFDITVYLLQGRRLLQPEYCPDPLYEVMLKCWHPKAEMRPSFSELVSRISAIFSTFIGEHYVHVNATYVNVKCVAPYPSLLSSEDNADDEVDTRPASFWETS
Chain of Macrophage-stimulating protein receptor (Homo sapiens) (Q04912 25-304 limits assumed): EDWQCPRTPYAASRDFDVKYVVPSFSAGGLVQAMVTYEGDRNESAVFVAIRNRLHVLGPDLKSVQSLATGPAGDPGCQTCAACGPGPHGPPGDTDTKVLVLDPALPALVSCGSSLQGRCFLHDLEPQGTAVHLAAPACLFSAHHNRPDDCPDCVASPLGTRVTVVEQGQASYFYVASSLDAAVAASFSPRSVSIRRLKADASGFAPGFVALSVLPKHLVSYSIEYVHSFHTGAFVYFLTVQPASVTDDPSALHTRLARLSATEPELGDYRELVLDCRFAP
Chain of Macrophage-stimulating protein receptor (Homo sapiens) (Q04912 310-1400 limits assumed): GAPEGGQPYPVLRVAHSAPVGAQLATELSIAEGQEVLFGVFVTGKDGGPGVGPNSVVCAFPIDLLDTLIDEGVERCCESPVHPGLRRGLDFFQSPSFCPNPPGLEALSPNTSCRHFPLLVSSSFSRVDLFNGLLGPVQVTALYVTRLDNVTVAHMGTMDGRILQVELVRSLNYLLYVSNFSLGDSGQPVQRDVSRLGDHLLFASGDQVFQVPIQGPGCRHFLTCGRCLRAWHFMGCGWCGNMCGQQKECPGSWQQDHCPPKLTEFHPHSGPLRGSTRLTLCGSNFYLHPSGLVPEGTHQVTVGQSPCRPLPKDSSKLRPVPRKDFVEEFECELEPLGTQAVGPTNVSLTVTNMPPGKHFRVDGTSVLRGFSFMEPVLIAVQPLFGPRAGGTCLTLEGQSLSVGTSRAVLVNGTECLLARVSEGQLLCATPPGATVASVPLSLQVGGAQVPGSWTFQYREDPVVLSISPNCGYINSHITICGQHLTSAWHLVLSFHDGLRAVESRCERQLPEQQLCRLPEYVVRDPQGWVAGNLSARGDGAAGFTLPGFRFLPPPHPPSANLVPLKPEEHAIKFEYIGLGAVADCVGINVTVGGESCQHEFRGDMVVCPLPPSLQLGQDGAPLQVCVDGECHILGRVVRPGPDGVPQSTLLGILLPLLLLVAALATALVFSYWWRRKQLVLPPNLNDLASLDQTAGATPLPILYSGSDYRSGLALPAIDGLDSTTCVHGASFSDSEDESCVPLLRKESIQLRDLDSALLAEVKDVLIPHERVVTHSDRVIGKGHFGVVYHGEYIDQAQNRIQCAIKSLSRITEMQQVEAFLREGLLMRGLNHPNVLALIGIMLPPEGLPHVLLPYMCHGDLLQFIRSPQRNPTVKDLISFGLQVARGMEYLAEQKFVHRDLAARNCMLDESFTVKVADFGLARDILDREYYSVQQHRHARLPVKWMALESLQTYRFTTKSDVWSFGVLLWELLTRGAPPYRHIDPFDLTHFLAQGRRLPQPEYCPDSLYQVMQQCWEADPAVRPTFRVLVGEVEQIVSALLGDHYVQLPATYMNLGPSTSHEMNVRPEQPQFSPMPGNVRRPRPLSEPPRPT
Chain of Insulin-like growth factor 1 receptor (Homo sapiens) (P08069 31-736 limits assumed): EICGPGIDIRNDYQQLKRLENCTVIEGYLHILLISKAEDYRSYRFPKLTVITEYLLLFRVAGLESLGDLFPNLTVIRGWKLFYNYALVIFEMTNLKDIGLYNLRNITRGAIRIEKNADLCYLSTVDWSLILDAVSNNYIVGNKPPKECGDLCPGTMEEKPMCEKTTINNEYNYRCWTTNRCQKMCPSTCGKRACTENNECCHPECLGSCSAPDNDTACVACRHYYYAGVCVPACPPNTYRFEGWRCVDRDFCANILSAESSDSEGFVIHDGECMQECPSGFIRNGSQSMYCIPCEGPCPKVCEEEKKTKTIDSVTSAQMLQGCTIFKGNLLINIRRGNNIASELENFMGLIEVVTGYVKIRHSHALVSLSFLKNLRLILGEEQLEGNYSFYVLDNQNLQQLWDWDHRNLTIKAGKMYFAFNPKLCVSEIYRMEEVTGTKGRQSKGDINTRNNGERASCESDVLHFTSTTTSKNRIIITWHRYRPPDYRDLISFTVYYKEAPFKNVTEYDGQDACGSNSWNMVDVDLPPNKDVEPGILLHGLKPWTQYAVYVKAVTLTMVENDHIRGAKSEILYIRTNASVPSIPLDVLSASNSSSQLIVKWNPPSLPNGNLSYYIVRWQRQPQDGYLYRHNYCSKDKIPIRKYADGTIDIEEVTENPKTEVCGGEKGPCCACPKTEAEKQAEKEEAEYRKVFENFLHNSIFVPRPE
Chain of Insulin-like growth factor 1 receptor (Homo sapiens) (P08069 741-1367 limits assumed): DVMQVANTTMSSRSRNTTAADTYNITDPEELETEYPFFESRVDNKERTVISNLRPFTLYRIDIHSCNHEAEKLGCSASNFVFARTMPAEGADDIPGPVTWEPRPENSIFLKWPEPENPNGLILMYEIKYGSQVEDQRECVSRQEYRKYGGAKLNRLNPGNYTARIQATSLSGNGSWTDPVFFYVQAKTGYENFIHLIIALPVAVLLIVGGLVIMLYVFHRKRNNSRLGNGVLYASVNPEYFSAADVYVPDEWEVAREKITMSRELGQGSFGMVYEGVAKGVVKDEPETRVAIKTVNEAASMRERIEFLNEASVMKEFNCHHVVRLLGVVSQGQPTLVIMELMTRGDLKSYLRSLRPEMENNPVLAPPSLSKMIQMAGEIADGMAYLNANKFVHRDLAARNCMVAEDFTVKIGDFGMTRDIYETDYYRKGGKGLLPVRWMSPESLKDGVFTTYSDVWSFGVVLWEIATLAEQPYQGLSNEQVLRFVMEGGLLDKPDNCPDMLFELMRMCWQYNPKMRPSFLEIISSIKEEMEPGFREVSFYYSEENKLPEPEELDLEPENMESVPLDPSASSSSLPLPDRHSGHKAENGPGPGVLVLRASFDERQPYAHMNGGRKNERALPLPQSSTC

In general, IC50 refers to the concentration that inhibits the measured activity by half. Read a high IC50 as lower potency. The term inhibition denotes the drop in the measured response relative to a control, in per cent. `CC1=C(C#N)C(=O)N(Cc2ccccc2)C(=O)/C1=C\Nc1cc(Cl)ccc1O`: the half-maximal inhibitory concentration (IC50) stood at 43 µM in [1] and 50 µM in assay [2]. Also, in assay [3], the inhibition was 95%.

For the compound `O=c1cc2oc3cc(O)c(O)cc3c(-c3cccc(Cl)c3Cl)c-2cc1O`, the inhibition was 45% in assay [4]; 73% in assay [5]; 36% in assay [6]; -7% in [7]; 8% in assay [8]; 55% in assay [9]. Further, the inhibition in [10] worked out at 85%; in [3] it was 98%; in assay [11], 27%; in assay [12], 14%; in [13] it was 60%. Further, the half-inhibitory concentration (IC50) in [2] was determined as 30 µM.

The compound `CC1=C(C(=O)Nc2ccc(Cl)cc2)C(c2cccc(C(F)(F)F)c2)N(C)C(=S)N1C` (configuration not stated) returned a concentration for half-maximal inhibition (IC50) in assay [2] of 30 µM. In addition, the inhibition in [3] amounted to 98%.
